Shown are actives, neighbours in structure and some others; about 4.1% of the full set was active somewhere.
MC4R antag cAMP: human MC4R antagonism in cAMP assay; P32245; MC4R-expressing cells, MTII-stimulated cAMP, LANCE TR-FRET; inhibition, % at 6.5 µM; 360,000 tested, 0.48% active; AID 540295;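 active = inhibition above its plate's cutoff, the mean of tested wells on that plate plus 3 SD, cut at about 29% in these data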;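 note: 0% = Melanotan II alone and 100% = Melanotan II plus saturating MCL0020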
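Assay system: U2OS cells stably expressing human melanocortin 4 receptor (MC4R) / Dosing: 6.5 µM / Timing: compound 30 min, challenge 1 h, detection 1 h / Measured by: Eu-cAMP/anti-cAMP TR-FRET, emission 671 nm / Replicates: singlicate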
MPTP block: blocks calcium-induced mitochondrial swelling; 360,000 tested, 1.4% active; AID 602449; inhibition, % at 10 µM; isolated mouse mitochondria, Ca2+ swelling absorbance, 30 min;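 active = inhibition of 50% or more, scaled per plate between neutral and stimulator controls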;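 note: 0% = DMSO wells given calcium and 100% = 1 mM EGTA wells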
MC4R barr agon: agonists of human melanocortin 4 receptor (MC4R) beta-arrestin. 360,000 tested, 0.98% active. activation, % at 8.9 µM. U2OS MC4R beta-arrestin complementation, luminescence; percent of melanotan II response, DMSO zero;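 active = activation above a per-plate cutoff, the mean activation of sample wells on that plate plus 3 SD, cut at about 8% in these data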
ATG4B inhibitor: inhibitors of human ATG4B cysteine protease. Q9Y4P1. ATG4B cleavage of LC3-PLA2, NBD-HPC fluorescence, 1 h. inhibition, % at 8.33 µM. 340,000 tested, 0.51% active; in the data active = inhibition above about 40%
Target sequence (Q9Y4P1 whole entry, looked up): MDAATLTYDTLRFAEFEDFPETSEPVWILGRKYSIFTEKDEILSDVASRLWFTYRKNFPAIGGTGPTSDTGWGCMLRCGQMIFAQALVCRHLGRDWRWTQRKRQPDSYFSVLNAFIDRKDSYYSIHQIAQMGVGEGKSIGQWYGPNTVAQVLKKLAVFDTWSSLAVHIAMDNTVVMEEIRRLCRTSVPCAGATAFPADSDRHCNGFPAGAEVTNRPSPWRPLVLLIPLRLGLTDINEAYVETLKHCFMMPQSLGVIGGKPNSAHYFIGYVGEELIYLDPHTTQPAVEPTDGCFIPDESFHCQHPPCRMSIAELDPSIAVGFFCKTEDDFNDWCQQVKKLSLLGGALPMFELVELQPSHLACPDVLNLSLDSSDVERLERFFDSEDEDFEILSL
SMARCA2 act: activators of SMARCA2 function; MG213 cells, MMTV-luciferase reporter, dexamethasone, overnight; activation, % at 9.1 µM; 370,000 tested, 1% active; AID 652017; in the data active = activation above about 7.8%;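 note: 0% = vehicle wells and 100% = reference activator wells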
SMARCA2 act conf: SMARCA2 activation, confirmation screen; activation, % at 9.1 µM; 3,500 tested, 30% active; MG213 cells, MMTV-luciferase with dexamethasone, luminescence, overnight; MG213 cells expressing E1A, Rb sequestered; DMSO wells 0%, reference activator 100%; shares compounds with SMARCA2 act; AID 652260;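 active = activation above its plate's cutoff, the mean activation of tested wells plus 3 SD, cut at about 7.9% in these data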
GAL4-VP16 Luc: GAL4-VP16 reporter activation counter-screen | shares compounds with SMARCA2 act | HEK293 GAL4-VP16 pG5luc reporter, luciferase luminescence; scaled: DMSO wells 0%, SAHA wells 100% | activation, % at 9.1 µM | 3,500 tested, 41% active;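 active = activation above the solvent-only control well mean plus 3 SD, averaged across control plates, cut at about 5.2% in these data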
* = called active by the depositor; nt = no result given.

SMILES	MC4R antag cAMP	MPTP block	MC4R barr agon	ATG4B inhibitor	SMARCA2 act	SMARCA2 act conf	GAL4-VP16 Luc
CCC1([N+](=O)[O-])COC(C=Cc2ccccc2)OC1 (stereo unspecified)	9	0	-1	1	9.7*	5	4
CCOc1ccc(NC(=O)c2ccco2)cc1	3	0	0	-8	6	nt	nt
COc1ccccc1NS(=O)(=O)c1cc(NC(=O)c2ccccc2C)ccc1N1CCOCC1	8	1	0	-7	0	nt	nt
Cc1nnc(SCC(=O)NC(=O)Nc2ccc3c(c2)OCCO3)s1	1	-2	0	8	11*	3	0
COc1ccccc1C(=O)N/N=C(\C)CC(=O)Nc1ccc2c(c1)OCCO2	9	1	-1	0	0	nt	nt
COc1ccc(C2NC(=O)NC(C)=C2C(=O)OCc2ccccc2)cc1 (stereo unspecified)	-1	-2	-1	-2	14*	4	1
N/C(=N\N=C\c1ccc([N+](=O)[O-])cc1)c1nonc1N	2	4	2	-6	14*	3	9.1*
COc1cccc(C(=O)NCCSc2ccc(F)cc2)c1	9	-1	0	5	16*	12*	10.0*
O=C1c2ccc(Br)cc2C(=O)N1c1ccc(Cl)cn1	8	2	0	2	0	nt	nt
COc1cccc2c1CCc1c-2nc2ccccc2c1C(=O)O	23	-1	1	2	11*	8.2*	5.9*
COc1cccc(-c2cc(C(=O)N3CCCCC3C)no2)c1 (stereo unspecified)	3	-1	-2	-3	12*	6	12*
O=C(Nc1ccccc1F)c1csc([C@@H]2C[C@H](O)[C@@H](CO)O2)n1	3	0	-1	nt	11*	0	-1
COc1ccc([C@H]2OC(=O)C[C@H]2C(=O)N2CCCCC2)cc1OC	nt	nt	nt	nt	-6	nt	nt
Nc1c(Br)cc2oc(-c3ccccc3)nc2c1Br	0	1	7	4	9.5*	12*	7.2*
O=C(c1cccc(C(F)(F)F)c1)N1CCN(CCc2ccccc2)CC1	10	1	0	-5	-1	nt	nt
COC(=O)c1cccc(Cn2ccc3ccc(-c4ccc5ccn(C(=O)c6cccc(OC)c6)c5c4)cc32)c1	nt	nt	nt	nt	-1	nt	nt
N#Cc1c2n(c3c(=S)nc[nH]c13)CCCCC2	7	-2	-2	-9	0	nt	nt
Cc1cccc2nc(-c3ccco3)c(Nc3ccc4c(c3)OCCO4)n12	2	3	-2	-6	10*	-2	-2
CC(=O)Nc1ccc(Nc2nnc(-c3ccc(C)c(S(N)(=O)=O)c3)c3ccccc23)cc1	6	-1	-2	-6	0	nt	nt
CC(C)Cc1cc(C(=O)NCc2cccnc2)no1	14	1	2	-5	3	nt	nt
O=C1NC2c3c(Cl)sc(Cl)c3C(=O)C2O1 (stereo unspecified)	0	0	-1	14	15*	9.0*	1
Cc1cc(C(=O)OCC(=O)c2ccc3c(c2)OCCO3)c(C)o1	-2	0	-2	-7	8.1*	7	2
CCCCNc1c(-c2ccc(OC)c(SC(C)CC)c2)nc2ccc(Cl)cn12 (stereo unspecified)	15	1	4	6	0	nt	nt
O=Cc1[nH]c2ccccc2c1N(C(=O)CCl)c1ccc([N+](=O)[O-])cc1	16	2	0	-3	-9	nt	nt
N/C(=N\N=C\c1ccc(O)cc1)c1nonc1N	16	0	-2	5	0	nt	nt
SMILES	MC4R antag cAMP	MPTP block	MC4R barr agon	ATG4B inhibitor	SMARCA2 act	SMARCA2 act conf	GAL4-VP16 Luc
O=C(NCCC1=CCCCC1)c1coc(=O)c(Br)c1	-1	1	0	-1	20*	-1	5.5*
CCCC[C@H]1C2CC(OC(=O)NCCCc3ccccc3)C(C2)[C@H]2CCCCN21 (stereo partly specified)	nt	nt	nt	nt	11*	0	1
O=C(Nc1ccccc1)C1COc2ccccc2O1 (stereo unspecified)	-3	0	-2	0	5	nt	nt
COc1cc(OC)c(OC)cc1CNCCNC(=O)c1ccco1	10	-1	1	-5	9.2*	0	-1
CC1(C(=O)NS(=O)(=O)Cc2ccccc2)CCN1C(=O)Cc1ccc(-c2ccccc2)cc1 (stereo unspecified)	13	-1	1	nt	8.3*	-5	0
Cc1cc(C)c(C#N)c(SCc2ccccc2C)n1	-18	-1	2	10	-2	nt	nt
Cc1ccc(NC(=O)c2cnccn2)nc1	-1	0	-3	-5	4	nt	nt
O=C(Nc1cc2nn(-c3ccccc3)nc2cc1Cl)c1ccco1	4	2	2	11	8.8*	21*	11*
COC(=O)C1=C(C)N(C)C(=NCc2ccc(OC)cc2)NC1c1cccc(F)c1 (stereo unspecified)	nt	nt	nt	nt	-2	nt	nt
O=c1c(Cl)c(NCCCO)cnn1-c1nc2ccccc2[nH]1	9	0	-1	-3	22*	17*	18*
O=C(CCl)Oc1ccc2occ(C(=O)c3cccs3)c2c1	-1	-3	-2	-2	8.6*	4	6.5*
Cc1cccc(NC(=O)Nc2c(-c3ccc(C(F)(F)F)cc3)nc3ncccn23)c1	nt	nt	nt	nt	-2	nt	nt
CCN1CCN(c2ccc(NC(=O)c3ccco3)cc2Cl)CC1	-1	-1	-2	-16	3	nt	nt
Cc1cc(O)c(C(=O)/C=C/c2ccc(Cl)cc2)c(=O)o1	2	0	1	1	1	nt	nt
Cc1nc(C)c(-c2csc(NCc3ccco3)n2)s1	8	1	1	-1	0	nt	nt
COC(=O)C1=C(C)N(Cc2cccc(C(F)(F)F)c2)C(=NCc2ccc(OC)cc2)NC1c1ccccc1 (stereo unspecified)	nt	nt	nt	nt	-5	nt	nt
COC(=O)[C@]12C[C@H](CC(=O)N3CCCC3)C(=O)N(Cc3ccccc3)C1=C[C@H](C(C)C)O[C@@H]2C1CC1	nt	nt	nt	nt	7	nt	nt
Cc1ccc(-n2nnc(-c3cc4ccccc4n3C)n2)cc1	1	1	-1	0	6	nt	nt
CC1CCN(c2ccc(C(=O)O)cc2NS(=O)(=O)c2ccccc2[N+](=O)[O-])CC1	nt	nt	nt	nt	-1	nt	nt
COc1cccc(C(=O)Nc2ccc(F)c(F)c2F)c1	3	0	1	-7	9.0*	2	7.9*
C#CCCC(=O)O[C@H]1CCC[C@@]2(C(=O)N(Cc3ccccc3)c3ccccc32)[C@H]1NC(=O)CCc1ccccc1	nt	nt	nt	nt	-3	nt	nt
